Like-named read-outs stand apart in the source and are kept apart here.
Legend:
[1] = test system: COLO 205; assay: NCI 60-cell line screen; assay type: cell-based, human
[2] = test system: MDA-MB-468; assay: NCI 60-cell line screen; assay type: cell-based, human
[3] = test system: HL-60(TB); conditions: leukemia
[4] = test system: HCT-116; assay: NCI 60-cell line screen; assay type: cell-based, human
[5] = test system: HCT-15; assay: NCI 60-cell line screen; assay type: cell-based, human
[6] = test system: NCI-H23; assay: NCI 60-cell line screen; assay type: cell-based, human
[7] = test system: HT29; assay: NCI 60-cell line screen; assay type: cell-based, human
[8] = test system: UACC-62; assay: NCI 60-cell line screen; assay type: cell-based, human
Outline: (§1)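 Test compounds were submitted to the National Cancer Institute and run under NCI's standard 60-cell-line protocols. Read-outs were taken from percent-growth versus log-concentration curves.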

[9] = test system: T-47D; assay: NCI 60-cell line screen; assay type: cell-based, human
Outline: as §1

[10] = test system: UACC-257; assay: NCI 60-cell line screen; assay type: cell-based, human
Outline: as §1

[11] = test system: A549/ATCC; assay: NCI 60-cell line screen; assay type: cell-based, human
[12] = test system: HL-60(TB); assay: cells; conditions: Homo sapiens
[13] = test system: HS 578T; assay: NCI 60-cell line screen; assay type: cell-based, human
[14] = test system: MOLT-4; assay: NCI 60-cell line screen; assay type: cell-based, human
[15] = test system: U251; assay: NCI 60-cell line screen; assay type: cell-based, human
Outline: as §1

[16] = test system: NCI-H460; assay: NCI 60-cell line screen; assay type: cell-based, human
[17] = test system: SF-539; assay: NCI 60-cell line screen; assay type: cell-based, human
Outline: as §1

[18] = test system: LOX IMVI; assay: NCI 60-cell line screen; assay type: cell-based, human
[19] = test system: PC-3; assay: NCI 60-cell line screen; assay type: cell-based, human
Outline: as §1

[20] = test system: EKVX; assay: NCI 60-cell line screen; assay type: cell-based, human
[21] = test system: SK-MEL-5; assay: NCI 60-cell line screen; assay type: cell-based, human
Outline: as §1

[22] = molecular target: PI3Kγ enzyme (Homo sapiens, UniProt P48736); assay: Adapta universal kinase assay, anti-PI3Kγ activity; assay type: biochemical
Outline: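 Adapta ADP-detection TR-FRET immunoassay with test compound at 100 μM. The kinase reaction runs 60 min. It is then stopped by a detection solution of EDTA, europium-labelled anti-ADP antibody and Alexa Fluor 647-labelled ADP tracer. ADP formed displaces the tracer and lowers the TR-FRET signal. ADP formation is calculated from the emission ratio.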

[23] = test system: MDA-MB-435; assay: NCI 60-cell line screen; assay type: cell-based, human
[24] = test system: M14; assay: NCI 60-cell line screen; assay type: cell-based, human
[25] = test system: NCI/ADR-RES; assay: NCI 60-cell line screen; assay type: cell-based, human

Chain of PI3Kγ enzyme (P48736 whole entry): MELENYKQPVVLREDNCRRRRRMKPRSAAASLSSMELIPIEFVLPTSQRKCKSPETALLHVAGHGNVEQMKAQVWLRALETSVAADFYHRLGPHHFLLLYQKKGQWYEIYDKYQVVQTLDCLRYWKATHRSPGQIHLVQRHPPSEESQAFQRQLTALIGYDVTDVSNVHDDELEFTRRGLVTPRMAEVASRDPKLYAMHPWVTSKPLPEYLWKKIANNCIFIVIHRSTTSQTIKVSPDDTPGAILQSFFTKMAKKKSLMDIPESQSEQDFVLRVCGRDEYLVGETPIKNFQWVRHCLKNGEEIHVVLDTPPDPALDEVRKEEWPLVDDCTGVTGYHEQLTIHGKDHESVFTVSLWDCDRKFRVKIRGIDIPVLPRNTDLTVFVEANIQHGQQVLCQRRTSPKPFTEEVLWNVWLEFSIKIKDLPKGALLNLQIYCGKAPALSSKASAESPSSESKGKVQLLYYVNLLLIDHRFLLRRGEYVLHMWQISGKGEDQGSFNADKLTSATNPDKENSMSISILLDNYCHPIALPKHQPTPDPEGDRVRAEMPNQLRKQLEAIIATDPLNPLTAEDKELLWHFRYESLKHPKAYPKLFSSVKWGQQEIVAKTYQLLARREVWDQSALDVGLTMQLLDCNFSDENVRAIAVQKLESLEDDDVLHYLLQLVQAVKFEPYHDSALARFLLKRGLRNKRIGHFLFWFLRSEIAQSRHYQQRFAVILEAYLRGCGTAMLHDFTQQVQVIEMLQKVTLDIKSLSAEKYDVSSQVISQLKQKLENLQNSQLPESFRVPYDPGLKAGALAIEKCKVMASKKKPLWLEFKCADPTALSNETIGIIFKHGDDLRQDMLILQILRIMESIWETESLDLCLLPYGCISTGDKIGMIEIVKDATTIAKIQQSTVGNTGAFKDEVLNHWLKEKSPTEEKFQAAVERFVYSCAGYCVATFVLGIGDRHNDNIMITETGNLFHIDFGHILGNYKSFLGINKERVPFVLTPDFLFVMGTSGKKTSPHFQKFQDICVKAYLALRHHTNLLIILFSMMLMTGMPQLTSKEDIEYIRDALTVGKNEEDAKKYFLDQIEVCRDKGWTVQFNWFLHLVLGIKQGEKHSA

SMILES: O=C(CNc1ccc([N+](=O)[O-])cc1)Nc1nc2ccccc2s1 [OMS5, N-(1,3-benzothiazol-2-yl)-2-(4-nitroanilino)acetamide]
- TGI ([1]; COLO 205, colon cancer): 1500 nM
- GI50 ([1]; Homo sapiens, COLO 205): 400 nM
- IC50 ([1]; Homo sapiens, COLO 205): 700 nM
- CC50 ([1]; Homo sapiens, COLO 205, read-out: LC50): 4700 nM
- GI50 ([2]; Homo sapiens, MDA-MB-468): 400 nM
- IC50 ([2]; Homo sapiens, MDA-MB-468): 1800 nM
- CC50 ([2]; Homo sapiens, MDA-MB-468, read-out: LC50): 5300 nM
- TGI ([2]; MDA-MB-468, breast cancer): 1800 nM
- TGI [3]: 14000 nM
- TGI ([4]; HCT-116, colon cancer): 11000 nM
- GI50 ([4]; Homo sapiens, HCT-116): 400 nM
- IC50 ([4]; Homo sapiens, HCT-116): 400 nM
- CC50 ([4]; Homo sapiens, HCT-116, read-out: LC50): 45700 nM
- TGI ([5]; HCT-15, colon cancer): 3700 nM
- GI50 ([5]; Homo sapiens, HCT-15): 500 nM
- IC50 ([5]; Homo sapiens, HCT-15): 700 nM
- CC50 ([5]; Homo sapiens, HCT-15, read-out: LC50): 28800 nM
- GI50 ([6]; Homo sapiens, NCI-H23): 1000 nM
- IC50 ([6]; Homo sapiens, NCI-H23): 2100 nM
- CC50 ([6]; Homo sapiens, NCI-H23, read-out: LC50): 7800 nM
- TGI ([6]; NCI-H23, non-small cell lung cancer): 2800 nM
- TGI ([7]; HT29, colon cancer): 2100 nM
- GI50 ([7]; Homo sapiens, HT-29): 500 nM
- IC50 ([7]; Homo sapiens, HT-29): 700 nM
- CC50 ([7]; Homo sapiens, HT-29, read-out: LC50): 8100 nM
- GI50 ([8]; Homo sapiens, UACC-62): 1100 nM
- IC50 ([8]; Homo sapiens, UACC-62): 2000 nM
- CC50 ([8]; Homo sapiens, UACC-62, read-out: LC50): 5500 nM
- TGI ([8]; UACC-62, melanoma): 2500 nM
- GI50 ([9]; Homo sapiens, T47D): 1000 nM
- IC50 ([9]; Homo sapiens, T47D): 4600 nM
- CC50 ([9]; Homo sapiens, T47D, read-out: LC50): 74100 nM
- TGI ([9]; T-47D, breast cancer): 4600 nM
- GI50 ([10]; Homo sapiens, UACC-257): 1300 nM
- IC50 ([10]; Homo sapiens, UACC-257): 2500 nM
- CC50 ([10]; Homo sapiens, UACC-257, read-out: LC50): 6300 nM
- TGI ([10]; UACC-257, melanoma): 2800 nM
- TGI ([11]; A549/ATCC, non-small cell lung cancer): 28000 nM
- GI50 ([11]; Homo sapiens, A549): 800 nM
- IC50 ([11]; Homo sapiens, A549): 1500 nM
- CC50 ([11]; Homo sapiens, A549, read-out: LC50): > 100000 nM
- GI50 ([12]; HL-60): 800 nM
- IC50 ([12]; HL-60): 2500 nM
- CC50 ([12]; HL-60, read-out: LC50): > 100000 nM
- TGI ([13]; HS 578T, breast cancer): 5600 nM
- GI50 ([13]; Homo sapiens, Hs-578T): 1600 nM
- IC50 ([13]; Homo sapiens, Hs-578T): 5900 nM
- CC50 ([13]; Homo sapiens, Hs-578T, read-out: LC50): 93300 nM
- GI50 ([14]; Homo sapiens, MOLT-4): 400 nM
- IC50 ([14]; Homo sapiens, MOLT-4): 600 nM
- CC50 ([14]; Homo sapiens, MOLT-4, read-out: LC50): > 100000 nM
- TGI ([14]; MOLT-4, leukemia): 12000 nM
- GI50 ([15]; Homo sapiens, U-251): 900 nM
- IC50 ([15]; Homo sapiens, U-251): 1700 nM
- CC50 ([15]; Homo sapiens, U-251, read-out: LC50): 41700 nM
- TGI ([15]; U251, CNS cancer): 12000 nM
- GI50 ([16]; Homo sapiens, NCI-H460): 400 nM
- IC50 ([16]; Homo sapiens, NCI-H460): 500 nM
- CC50 ([16]; Homo sapiens, NCI-H460, read-out: LC50): 39800 nM
- TGI ([16]; NCI-H460, non-small cell lung cancer): 3300 nM
- GI50 ([17]; Homo sapiens, SF-539): 500 nM
- IC50 ([17]; Homo sapiens, SF-539): 1400 nM
- CC50 ([17]; Homo sapiens, SF-539, read-out: LC50): 6500 nM
- TGI ([17]; SF-539, CNS cancer): 2100 nM
- GI50 ([18]; Homo sapiens): 600 nM
- IC50 ([18]; Homo sapiens): 1000 nM
- CC50 ([18]; Homo sapiens, read-out: LC50): 8700 nM
- TGI ([18]; melanoma): 2600 nM
- GI50 ([19]; Homo sapiens, PC-3): 1600 nM
- IC50 ([19]; Homo sapiens, PC-3): 2800 nM
- CC50 ([19]; Homo sapiens, PC-3, read-out: LC50): > 100000 nM
- TGI ([19]; PC-3, prostate cancer): 45000 nM
- GI50 ([20]; Homo sapiens): 1100 nM
- IC50 ([20]; Homo sapiens): 2500 nM
- CC50 ([20]; Homo sapiens, read-out: LC50): 26900 nM
- TGI ([20]; non-small cell lung cancer): 4200 nM
- GI50 ([21]; Homo sapiens, SK-MEL-5): 1600 nM
- IC50 ([21]; Homo sapiens, SK-MEL-5): 2900 nM
- CC50 ([21]; Homo sapiens, SK-MEL-5, read-out: LC50): 5500 nM
- TGI ([21]; SK-MEL-5, melanoma): 3000 nM
- inhibition at 100 µM ([22]; read-out: % of inhibition (mean) against PI3Kγ enzyme): 0%
- inhibition at 100 µM ([22]; read-out: % of inhibition against PI3Kγ enzyme, point 1): 0%
- inhibition at 100 µM ([22]; read-out: % of inhibition against PI3Kγ enzyme, point 2): 0%
- GI50 ([23]; Homo sapiens, MDA-MB-435): 700 nM
- IC50 ([23]; Homo sapiens, MDA-MB-435): 1300 nM
- CC50 ([23]; Homo sapiens, MDA-MB-435, read-out: LC50): 4800 nM
- TGI ([23]; MDA-MB-435, melanoma): 2000 nM
- GI50 ([24]; Homo sapiens, M14): 900 nM
- IC50 ([24]; Homo sapiens, M14): 1400 nM
- CC50 ([24]; Homo sapiens, M14, read-out: LC50): 6500 nM
- TGI ([24]; M14, melanoma): 2500 nM
- GI50 ([25]; Homo sapiens): 600 nM
- IC50 ([25]; Homo sapiens): 1300 nM
- CC50 ([25]; Homo sapiens, read-out: LC50): 53700 nM
- TGI ([25]; ovarian cancer): 4600 nM

From publication PMC10975593 (ACS Omega, 2024)
